From ChEMBL document CHEMBL1938351, “The discovery of potent antagonists of NPBWR1 (GPR7)” (Bioorg Med Chem Lett, 2012)
Activity calls are given as the source filed them. No cut-off for these calls is given here.

How the values were obtained:
[1] = Metabolic stability in mouse liver microsomes assessed as compound remaining after 30 mins; format: ADME, Microsome; conditions: read-out: Stability
In short: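 Compounds were incubated with mouse liver microsomes. The read-out was the percentage of parent compound remaining at 30 min.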

LLC-PK1 = assay: P-glycoprotein-mediated efflux in pig LLC-PK1 cells expressing MDR1; format: cell-based; conditions: Sus scrofa
[2] = biological target: T1, Neuropeptides B/W receptor type 1 (Mus musculus, UniProt P49681); assay: Displacement of [125]-hNPW23 from mouse NPBWR1 expressed in CHO-K1 cells membrane by scintillation proximity assay; format: cell membranes
T1 sequence (P49681 whole entry): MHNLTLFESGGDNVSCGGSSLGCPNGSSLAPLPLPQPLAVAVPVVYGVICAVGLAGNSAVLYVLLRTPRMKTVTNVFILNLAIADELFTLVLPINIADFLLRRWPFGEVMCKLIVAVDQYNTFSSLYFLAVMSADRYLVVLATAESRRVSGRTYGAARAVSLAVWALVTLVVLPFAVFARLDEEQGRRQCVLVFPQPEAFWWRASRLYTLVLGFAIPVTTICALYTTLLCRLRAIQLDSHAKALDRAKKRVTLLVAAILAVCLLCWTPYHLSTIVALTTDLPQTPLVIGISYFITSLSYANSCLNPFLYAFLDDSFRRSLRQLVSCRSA

[3] = biological target: T1, Neuropeptides B/W receptor type 1; assay: Antagonist activity at mouse NPBWR1 expressed in CHO-K1 cells assessed as inhibition of hNPW23 and forskolin-stimulated cAMP production after 1 hr by TR-FRET assay; format: functional, cell-based
[4] = biological target: T2, Neuropeptides B/W receptor type 1 (Homo sapiens, UniProt P48145); assay: Antagonist activity at human NPBWR1 expressed in CHO-K1 cells assessed as inhibition of hNPW23 and forskolin-stimulated cAMP production after 1 hr by TR-FRET assay; format: functional, cell-based
T2 sequence (P48145 whole entry): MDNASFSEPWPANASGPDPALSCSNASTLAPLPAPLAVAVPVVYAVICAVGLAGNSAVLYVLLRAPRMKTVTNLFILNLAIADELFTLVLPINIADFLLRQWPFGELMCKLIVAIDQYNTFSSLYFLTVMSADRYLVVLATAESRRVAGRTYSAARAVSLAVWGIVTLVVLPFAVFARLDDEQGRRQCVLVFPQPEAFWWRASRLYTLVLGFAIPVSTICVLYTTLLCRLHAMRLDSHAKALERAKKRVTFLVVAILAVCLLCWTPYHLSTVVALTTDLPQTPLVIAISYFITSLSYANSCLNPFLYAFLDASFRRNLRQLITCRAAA

[5] = biological target: T2, Neuropeptides B/W receptor type 1; assay: Displacement of [125]-hNPW23 from human NPBWR1 expressed in CHO-K1 cells membrane by scintillation proximity assay; format: cell membranes

Row | Compound | remaining at 0.5 h [1] | Activity (LLC-PK1) | IC50 [2] | IC50 [3] | IC50 [4] | IC50 [5]
1 | COc1ccc(C(C)(C)N[C@@H]2CC[C@H](C(=O)N3CCN(c4nc5ccccc5o4)CC3)[C@@H](c3ccsc3)C2)cc1 | < 10% | Active |  |  |  | 
2 | COc1ccc([C@@H](C)N[C@@H]2CC[C@H](C(=O)N3CCN(c4nnc(C(F)(F)F)s4)CC3)[C@@H](c3ccsc3)C2)cc1 |  |  | 42 nM | 115 nM |  | 
3 | COc1ccc(C2(N[C@@H]3CC[C@H](C(=O)N4CCN(c5ccc(Cl)cn5)CC4)[C@@H](c4ccsc4)C3)CCC2)cc1 |  |  | 3.1 nM | 20 nM |  | 
4 | C[C@@H](N[C@@H]1CC[C@H](C(=O)N2CCN(c3ccc(Cl)cn3)CC2)[C@@H](c2ccsc2)C1)c1ccccc1 |  |  | 217 nM | 981 nM |  | 
5 | Cc1ccc(C(C)(C)N[C@@H]2CC[C@H](C(=O)N3CCN(c4ccc(Cl)cn4)CC3)[C@@H](c3ccsc3)C2)cc1 |  |  | 16 nM | 211 nM |  | 
6 | CC(C)(N[C@@H]1CC[C@H](C(=O)N2CCN(c3ccc(Cl)cn3)CC2)[C@@H](c2ccsc2)C1)c1ccc(F)cc1 |  |  | 17 nM | 320 nM |  | 
7 | COc1ccc([C@@H](C)N[C@@H]2CC[C@H](C(=O)N3CCN(c4ccc(C)cn4)CC3)[C@@H](c3ccsc3)C2)cc1 |  |  | 74 nM | 400 nM |  | 
8 | COc1ccc([C@@H](C)N[C@@H]2CC[C@H](C(=O)N3CCN(c4nccs4)CC3)[C@@H](c3ccsc3)C2)cc1 |  |  | 194 nM | 207 nM |  | 
9 | COc1ccc([C@@H](C)N[C@@H]2CC[C@H](C(=O)N3CCN(c4ccccn4)CC3)[C@@H](c3ccsc3)C2)cc1 |  |  |  | 330 nM |  | 
10 | COc1ccc(C(C)(C)N[C@@H]2CC[C@H](C(=O)N3CCN(c4ccc(Cl)cn4)CC3)[C@@H](c3ccsc3)C2)cc1 |  |  | 11 nM | 43 nM |  | 
11 | COc1ccc(C2(N[C@@H]3CC[C@H](C(=O)N4CCN(c5nc6ccccc6[nH]5)CC4)[C@@H](c4ccsc4)C3)CCC2)cc1 | < 10% | Active | 1.1 nM | 3 nM | 11 nM | 5.9 nM
12 | COc1ccc(C2(N[C@@H]3CC[C@H](C(=O)N4CCN(c5ccc(Cl)cn5)CC4)[C@@H](c4ccsc4)C3)CC2)cc1 |  |  | 56 nM | 523 nM |  | 
13 | O=C([C@H]1CC[C@@H](NC2(c3cccc(Br)c3)CCC2)C[C@@H]1c1ccsc1)N1CCN(c2ccc(Cl)cn2)CC1 |  |  | 160 nM | 972 nM |  | 
14 | CC(C)(N[C@@H]1CC[C@H](C(=O)N2CCN(c3ccc(Cl)cn3)CC2)[C@@H](c2ccsc2)C1)c1ccc(Cl)cc1 |  |  | 27 nM | 1700 nM |  | 
15 | COc1ccc(C2(N[C@@H]3CC[C@H](C(=O)N4CCN(c5nc6cc(F)ccc6[nH]5)CC4)[C@@H](c4ccsc4)C3)CCC2)cc1 | < 10% | Active | 0.42 nM | 0.66 nM |  | 
16 | COc1ccc([C@@H](C)N[C@@H]2CC[C@H](C(=O)N3CCN(c4ccc(OC)cn4)CC3)[C@@H](c3ccsc3)C2)cc1 |  |  |  | 7300 nM |  | 
17 | CC(C)(N[C@@H]1CC[C@H](C(=O)N2CCN(c3ccc(Cl)cn3)CC2)[C@@H](c2ccsc2)C1)c1ccc([N+](=O)[O-])cc1 |  |  | 100 nM | 1100 nM |  | 
18 | COc1ccc(C2(N[C@@H]3CC[C@H](C(=O)N4CCN(c5nnc(C(F)(F)F)s5)CC4)[C@@H](c4ccsc4)C3)CCC2)cc1 | < 10% | Active |  |  |  | 
19 | COc1ccc(CN[C@@H]2CC[C@H](C(=O)N3CCN(c4ccc(Cl)cn4)CC3)[C@@H](c3ccsc3)C2)cc1 |  |  | 1520 nM | 3590 nM |  | 
20 | COc1ccc([C@@H](C)N[C@@H]2CC[C@H](C(=O)N3CCN(c4ccc(Cl)cc4)CC3)[C@@H](c3ccsc3)C2)cc1 |  |  | 3720 nM | 3860 nM |  | 
21 | C[C@@H](N[C@@H]1CC[C@H](C(=O)N2CCN(c3ccc(Cl)cn3)CC2)[C@@H](c2ccsc2)C1)c1ccc(Br)cc1 |  |  | 134 nM | 2630 nM |  | 

Row | Compound | remaining at 0.5 h [1] | Activity (LLC-PK1) | IC50 [2] | IC50 [3] | IC50 [4] | IC50 [5]
22 | COc1ccc([C@@H](C)N[C@@H]2CC[C@H](C(=O)N3CCN(c4ccc(C(F)(F)F)cn4)CC3)[C@@H](c3ccsc3)C2)cc1 |  |  |  | 200 nM |  | 
23 | COc1ccc([C@@H](C)N[C@@H]2CC[C@H](C(=O)N3CCN(c4nc5ccccc5o4)CC3)[C@@H](c3ccsc3)C2)cc1 |  |  | 2.8 nM | 18 nM |  | 
24 | COc1ccc([C@@H](C)N[C@@H]2CC[C@H](C(=O)N3CCN(c4cccc(Cl)n4)CC3)[C@@H](c3ccsc3)C2)cc1 |  |  |  | 7490 nM |  | 
25 | COc1ccc(C(C)(C)N[C@@H]2CC[C@H](C(=O)N3CCN(c4nc5ccccc5[nH]4)CC3)[C@@H](c3ccsc3)C2)cc1 | < 10% | Active |  |  |  | 
26 | COc1ccc([C@@H](C)N[C@@H]2CC[C@H](C(=O)N3CCN(c4ncc(Br)s4)CC3)[C@@H](c3ccsc3)C2)cc1 |  |  | 14 nM | 55 nM |  | 
27 | COc1ccc(C2(N[C@@H]3CC[C@H](C(=O)N4CCN(c5nc6cc(C)ccc6o5)CC4)[C@@H](c4ccsc4)C3)CCC2)cc1 | < 10% | Active |  |  |  | 
28 | COc1ccc([C@@H](C)N[C@@H]2CC[C@H](C(=O)N3CCN(c4nc5ccccc5[nH]4)CC3)[C@@H](c3ccsc3)C2)cc1 |  |  | 8.3 nM | 20 nM |  | 
29 | COc1ccc(C2(N[C@@H]3CC[C@H](C(=O)N4CCN(c5nc6cc(F)ccc6o5)CC4)[C@@H](c4ccsc4)C3)CCC2)cc1 | < 10% | Active | 0.2 nM | 0.86 nM |  | 
30 | COc1ccc(C2(N[C@@H]3CC[C@H](C(=O)N4CCN(c5nnc(Br)s5)CC4)[C@@H](c4ccsc4)C3)CCC2)cc1 | < 10% | Active |  |  |  | 
31 | COc1ccc([C@@H](C)N[C@@H]2CC[C@H](C(=O)N3CCN(c4ccc(C#N)cn4)CC3)[C@@H](c3ccsc3)C2)cc1 |  |  | 1140 nM | 7050 nM |  | 
32 | COc1ccc(C2(N[C@@H]3CC[C@H](C(=O)N4CCN(c5nc6ccccc6s5)CC4)[C@@H](c4ccsc4)C3)CCC2)cc1 | < 10% | Active | 0.33 nM | 1.8 nM |  | 
33 | COc1ccc(C2(N[C@@H]3CC[C@H](C(=O)N4CCN(c5nc6ccccc6o5)CC4)[C@@H](c4ccsc4)C3)CCC2)cc1 | < 10% | Active |  |  |  | 
34 | COc1ccc(C2(N[C@@H]3CC[C@H](C(=O)N4CCN(c5nc6ccc(F)cc6o5)CC4)[C@@H](c4ccsc4)C3)CCC2)cc1 | < 10% | Active | 0.18 nM | 1.3 nM |  | 
35 | O=C([C@H]1CC[C@@H](NC2(c3ccccc3Br)CCC2)C[C@@H]1c1ccsc1)N1CCN(c2ccc(Cl)cn2)CC1 |  |  | 2200 nM | 2210 nM |  | 
36 | COc1ccc([C@@H](C)N[C@@H]2CC[C@H](C(=O)N3CCN(c4ncccc4Cl)CC3)[C@@H](c3ccsc3)C2)cc1 |  |  |  | > 32000 nM |  | 
37 | COc1ccc([C@@H](C)N[C@@H]2CC[C@H](C(=O)N3CCN(c4nc5ccccc5s4)CC3)[C@@H](c3ccsc3)C2)cc1 |  |  | 4.5 nM | 24 nM |  | 
38 | COc1ccc([C@@H](C)N[C@@H]2CC[C@H](C(=O)N3CCN(c4ccc(Cl)cn4)CC3)[C@@H](c3ccsc3)C2)cc1 | 0% | Active | 25 nM | 360 nM | 1920 nM | 324 nM
39 | O=C([C@H]1CC[C@@H](NC2(c3ccc(Br)cc3)CCC2)C[C@@H]1c1ccsc1)N1CCN(c2ccc(Cl)cn2)CC1 |  |  | 82 nM | 601 nM |  | 
40 | COc1cccc(C2(N[C@@H]3CC[C@H](C(=O)N4CCN(c5ccc(Cl)cn5)CC4)[C@@H](c4ccsc4)C3)CCC2)c1 |  |  | 118 nM | 1020 nM |  | 
41 | COc1ccc([C@@H](C)N[C@@H]2CC[C@H](C(=O)N3CCN(c4cc(Cl)ccn4)CC3)[C@@H](c3ccsc3)C2)cc1 |  |  |  | 2140 nM |  | 
